Values joined by “and” are separate entries in the source; they are usually repeats but may differ in a detail not shown here. Equal entries are not always repeated.
Assays:
Rattus norvegicus [1] = assay: Percent inhibitory activity in rat passive cutaneous anaphylaxis test at a dose of 25 mg/kg administered perorally; format: functional; details: for inhibition in vivo at 25 mg/kg: Rattus norvegicus, po; for Inhibition: route oral, 25 mg/kg
Procedure, shortened: (§1)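 Rats immunized i.m. with ovalbumin plus aluminum hydroxide, plus B. pertussis i.p., gave IgE antiovalbumin serum. Naive male Sprague-Dawley rats were sensitized intradermally at dorsal sites (1:20), with 48 h latency. Compound was given orally in 1% methylcellulose, 10 min before i.v. challenge with 4 mg ovalbumin in 1% Evans blue. Blued wheal areas were read at 30 min. Groups of 4–8; mean ± SE, Student's t test.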

Rattus norvegicus [2] = species on record: Rattus norvegicus; assay: Concentration required to inhibit Antigen-induced release of Histamine from rat mast cells; format: functional, cell-based; details: read-out: I50
Rattus norvegicus [3] = species on record: Rattus norvegicus; assay: Concentration required to inhibit Antigen-induced release of Histamine from rat mast cells at 100 uM; format: functional; details: Mast cell
Rattus norvegicus [4] = assay: Percent inhibitory activity in rat passive cutaneous anaphylaxis test at a dose of 25 mg/kg, ip; format: functional; details: route intraperitoneal
Rattus norvegicus [5] = assay: Effective dose against IgE-mediated cutaneous anaphylaxis in the rat after ip administration; format: functional
Rattus norvegicus [6] = assay: Effective dose against IgE-mediated cutaneous anaphylaxis in the rat after peroral administration; format: functional; details: po; procedure, shortened: as §1
Rattus norvegicus [7] = assay: Percent inhibitory activity in rat passive cutaneous anaphylaxis test at a dose of 10 mg/kg administered perorally; format: functional; details: route oral; procedure, shortened: as §1

Structure (SMILES) | IC50 (Rattus norvegicus [2]) [µM] | inhibition in vivo at 25 mg/kg (Rattus norvegicus [1]) [%] | further results
Cn1c(=O)c2nn(S(C)(=O)=O)c(=O)n2c2ccccc21 | – | 25 | inhibition at 100 µM (Rattus norvegicus [3]): 2%
CCCn1c(=O)c2nn(C(C)=O)c(=O)n2c2ccc(Cl)cc21 | 0.1 | – | inhibition in vivo at 25 mg/kg (Rattus norvegicus [4]): 42%
O=C([O-])c1cc(=O)c2c(OCC(O)COc3cccc4oc(C(=O)[O-])cc(=O)c34)cccc2o1.[Na+].[Na+] [CROMOLYN SODIUM] | – | – | ED50 (Rattus norvegicus [5]): 6 mg/kg
CCCn1c(=O)c2nn(CC(=O)OCC)c(=O)n2c2ccc(Cl)cc21 | – | – | inhibition in vivo at 25 mg/kg (Rattus norvegicus [4]): 14%; inhibition at 100 µM (Rattus norvegicus [3]): 20%
COC(=O)n1nc2c(=O)n(C)c3ccccc3n2c1=O | – | – | inhibition at 100 µM (Rattus norvegicus [3]): 30%
Cn1c(=O)c2nnc(O)n2c2ccc(O)cc21 | – | 20 | inhibition at 100 µM (Rattus norvegicus [3]): 29%
COc1ccc2c(c1)n(C)c(=O)c1nnc(O)n12 | 3 | 10 | –
C=CCn1nc2c(=O)n(CCC)c3cc(Cl)ccc3n2c1=O | – | – | inhibition at 100 µM (Rattus norvegicus [3]): 20%
Cn1nc2c(=O)n(C)c3ccccc3n2c1=O | – | 0 | inhibition at 100 µM (Rattus norvegicus [3]): 30%
Oc1nc2ccccc2n2c(O)nnc12 | – | 40 | inhibition at 100 µM (Rattus norvegicus [3]): 20%
CC(=O)c1ccc2c(c1)n(C)c(=O)c1nnc(O)n12 | 1 | 49 | –

The next lines start with results.

IC50 (Rattus norvegicus [2]) [µM] | Structure (SMILES) | inhibition in vivo at 25 mg/kg (Rattus norvegicus [1]) [%] | further results
0.4 | Cn1c(=O)c2nnc(O)n2c2cc(Cl)ccc21 | 42 | –
35 | COc1cc2c(c(Cl)c1OC)n(C)c(=O)c1nnc(O)n12 | 27 | –
25 | CC(=O)n1nc2c(=O)n(C)c3ccccc3n2c1=O | – | Inhibition (Rattus norvegicus [1]): 27% and 63%
1 | CCCn1c(=O)c2nn(C(=O)/C=C/c3ccccc3)c(=O)n2c2ccc(Cl)cc21 | 38 | ED50 (Rattus norvegicus [6]): > 100 mg/kg
1 | CCCn1c(=O)c2nn(C)c(=O)n2c2ccc(Cl)cc21 | – | ED50 (Rattus norvegicus [6]): > 100 mg/kg
1 | Cn1c(=O)c2nnc(O)n2c2ccc(C(F)(F)F)cc21 | 52 | Inhibition (Rattus norvegicus [1]): 69%; ED50 (Rattus norvegicus [6]): 12 mg/kg
17 | Cc1cccc2c1n(C)c(=O)c1nnc(O)n12 | 35 | Inhibition (Rattus norvegicus [1]): 53%
40 | Cn1c(=O)c2nnc(O)n2c2ccccc21 | 38 | inhibition in vivo at 10 mg/kg (Rattus norvegicus [7]): 56%; ED50 (Rattus norvegicus [6]): 6 mg/kg
43 | CC(=O)n1nc2c(=O)n(C)c3cc(C)c(C)cc3n2c1=O | 26 | –
8 | CCCn1c(=O)c2nnc(O)n2c2ccccc21 | 58 | inhibition in vivo at 10 mg/kg (Rattus norvegicus [7]): 84%; ED50 (Rattus norvegicus [6]): 3 mg/kg
6 | Cc1ccc2c(c1)n(C)c(=O)c1nnc(O)n12 | 18 | –
10 | Cn1c(=O)c2nnc(O)n2c2ccc(Cl)cc21 | 22 | ED50 (Rattus norvegicus [6]): > 125 mg/kg
12 | Cc1cc2c(cc1C)n1c(O)nnc1c(=O)n2C | – | –
0.4 | CCCn1c(=O)c2nnc(O)n2c2ccc(Cl)cc21 | 53 | ED50 (Rattus norvegicus [6]): 3 mg/kg
10 | CC(=O)n1nc2c(=O)n(C(C)=O)c3ccccc3n2c1=O | 36 | –

From ChEMBL document CHEMBL1123142, “1,2,4-Triazolo[4,3-a]quinoxaline-1,4-diones as antiallergic agents” (J Med Chem, 1985)
